Measurements taken from PMC10692396 (Acta Pharmaceutica Sinica. B, 2023).

Experiments:
[1] = system: U251 GBM xenograft tumors; experiment: U251 subcutaneous xenograft in nude mice; type: in vivo; details: for expression of angiogenic markers CD31 and CD105: U251 tumor tissues; for expression of angiogenic markers CD31 and CD105 / expression of M2 phenotype macrophage marker(s) (CD206): IHC; for expression of M2 phenotype macrophage marker(s) (CD206): tumor tissue; for tumor volume reduced: U251 xenograft
[2] = system: intracranial glioma tumor U87MG; experiment: Intracranial U87MG-luc tumor model in nude mice; type: in vivo; details: for median survival time: control 41 days
[3] = system: M2 markers CD206 and ARG1 in BMDM cells; experiment: In vitro differentiation of BMDMs; type: cell-based, mouse; details: BMDM stimulated with CSF1, IL4, IL13; compound 100 nmol/L, 48 h
In short: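 Mouse BMDMs were seeded at 2.5 × 10^6/well and grown 7 days in 10 ng/mL CSF1. CD206 and ARG1 were measured by flow cytometry. Three independent experiments, t-test.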

[4] = system: cells with high expression of Aurora-B; experiment: Cytotoxicity in Aurora-B high cells; type: cell-based; details: data not shown
[5] = system: recurrent high-grade glioma; experiment: First-in-human phase I trial; type: in vivo, patients
[6] = system: D283 medulloblastoma xenograft; experiment: D283 subcutaneous xenograft in NOD-SCID mice; type: in vivo; details: oral, 14 days
In short: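 D283 cells (5 × 106 in 200 μL, half Matrigel) were injected s.c. into the right flank of NOD-SCID mice. Mice were randomized at about 120 mm3 (n = 9/group) and dosed orally twice daily. Tumor size (caliper) and body weight were taken three times weekly. Mice were euthanized after 14 days of dosing and tumors weighed.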

[7] = Pharmacokinetics and brain distribution; type: in vivo, CD-1 mice; details: male, CD-1, mouse, po, 10 mg/kg
In short: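 Thirty male CD-1 mice were split into six groups, one per sampling time (0.5, 1, 2, 4, 8, 24 h), after a single oral 10 mg/kg dose. Plasma was taken from retro-orbital blood. Brains were collected after intracardial perfusion, rinsed in saline, blotted, weighed and homogenized in MeOH-ACN (1/1, 5 mL/g tissue).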

panel of 328 kinases = experiment: Kinase profiling, whole panel; type: biochemical, human; details: 0.1 μmol/L SYHA1813
PDGFRα (V561D) = PDGFRα (V561D) (Homo sapiens, UniProt P16234, V561D); experiment: ELISA kinase assay; type: biochemical
Chain of PDGFRα (V561D) (P16234 24-1089 V561D): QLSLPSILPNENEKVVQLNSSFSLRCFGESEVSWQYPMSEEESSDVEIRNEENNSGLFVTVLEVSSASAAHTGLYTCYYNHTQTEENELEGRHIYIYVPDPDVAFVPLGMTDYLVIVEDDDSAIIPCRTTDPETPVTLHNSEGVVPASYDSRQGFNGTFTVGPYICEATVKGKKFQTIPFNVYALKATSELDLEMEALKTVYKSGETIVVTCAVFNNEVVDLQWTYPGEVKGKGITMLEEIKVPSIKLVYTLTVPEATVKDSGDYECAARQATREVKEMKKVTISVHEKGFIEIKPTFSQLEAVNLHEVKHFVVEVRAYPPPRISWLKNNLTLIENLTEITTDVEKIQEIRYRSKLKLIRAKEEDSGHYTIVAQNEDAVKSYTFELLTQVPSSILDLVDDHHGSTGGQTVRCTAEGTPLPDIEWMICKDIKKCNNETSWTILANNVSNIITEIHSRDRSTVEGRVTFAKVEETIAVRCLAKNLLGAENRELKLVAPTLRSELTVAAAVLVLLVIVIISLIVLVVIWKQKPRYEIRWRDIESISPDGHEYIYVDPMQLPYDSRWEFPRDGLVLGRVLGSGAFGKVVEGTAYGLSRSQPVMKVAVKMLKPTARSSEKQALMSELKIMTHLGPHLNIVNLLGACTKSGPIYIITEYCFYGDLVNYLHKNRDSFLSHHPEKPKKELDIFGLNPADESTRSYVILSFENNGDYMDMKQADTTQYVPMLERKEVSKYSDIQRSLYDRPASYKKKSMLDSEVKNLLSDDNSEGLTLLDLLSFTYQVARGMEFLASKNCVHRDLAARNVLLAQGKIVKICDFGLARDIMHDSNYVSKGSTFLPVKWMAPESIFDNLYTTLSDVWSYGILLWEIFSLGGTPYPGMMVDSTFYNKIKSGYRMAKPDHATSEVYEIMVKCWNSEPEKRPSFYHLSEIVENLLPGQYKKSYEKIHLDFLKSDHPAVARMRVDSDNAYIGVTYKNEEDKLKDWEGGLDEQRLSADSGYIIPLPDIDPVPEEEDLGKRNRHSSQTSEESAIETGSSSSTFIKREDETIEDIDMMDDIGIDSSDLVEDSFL

DBT mouse glioma [8] = experiment: DBT model, combination with anti-PD-1; type: in vivo, BALB/c mice; details: SYHA1813 5 mg/kg p.o. twice daily, anti-PD-1 200 μg i.p. twice a week, or both
DBT mouse glioma [9] = experiment: DBT subcutaneous model in immunocompetent mice; type: in vivo, BALB/c mice; details: 10 mg/kg twice daily
In short: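 BALB/c mice received 5 × 10^6 DBT cells in 200 μL PBS s.c. in the right flank. At about 120 mm3 they were randomized to control or 10 mg/kg (n = 6/group), dosed orally twice daily. Tumor size and body weight were measured three times weekly, and growth was expressed as RTV, mean ± SEM. CD8 was stained by IHC and scored by the multiplicative quick score method.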

HUVEC = experiment: VEGF-stimulated cell viability; type: cell-based; details: Homo sapiens, 72 h, read-out: IC50 HUVEC cell viability
VEGFR-1 = VEGFR-1 (Homo sapiens, UniProt P17948); experiment: ELISA kinase assay; type: biochemical
Chain of VEGFR-1 (P17948 27-1338): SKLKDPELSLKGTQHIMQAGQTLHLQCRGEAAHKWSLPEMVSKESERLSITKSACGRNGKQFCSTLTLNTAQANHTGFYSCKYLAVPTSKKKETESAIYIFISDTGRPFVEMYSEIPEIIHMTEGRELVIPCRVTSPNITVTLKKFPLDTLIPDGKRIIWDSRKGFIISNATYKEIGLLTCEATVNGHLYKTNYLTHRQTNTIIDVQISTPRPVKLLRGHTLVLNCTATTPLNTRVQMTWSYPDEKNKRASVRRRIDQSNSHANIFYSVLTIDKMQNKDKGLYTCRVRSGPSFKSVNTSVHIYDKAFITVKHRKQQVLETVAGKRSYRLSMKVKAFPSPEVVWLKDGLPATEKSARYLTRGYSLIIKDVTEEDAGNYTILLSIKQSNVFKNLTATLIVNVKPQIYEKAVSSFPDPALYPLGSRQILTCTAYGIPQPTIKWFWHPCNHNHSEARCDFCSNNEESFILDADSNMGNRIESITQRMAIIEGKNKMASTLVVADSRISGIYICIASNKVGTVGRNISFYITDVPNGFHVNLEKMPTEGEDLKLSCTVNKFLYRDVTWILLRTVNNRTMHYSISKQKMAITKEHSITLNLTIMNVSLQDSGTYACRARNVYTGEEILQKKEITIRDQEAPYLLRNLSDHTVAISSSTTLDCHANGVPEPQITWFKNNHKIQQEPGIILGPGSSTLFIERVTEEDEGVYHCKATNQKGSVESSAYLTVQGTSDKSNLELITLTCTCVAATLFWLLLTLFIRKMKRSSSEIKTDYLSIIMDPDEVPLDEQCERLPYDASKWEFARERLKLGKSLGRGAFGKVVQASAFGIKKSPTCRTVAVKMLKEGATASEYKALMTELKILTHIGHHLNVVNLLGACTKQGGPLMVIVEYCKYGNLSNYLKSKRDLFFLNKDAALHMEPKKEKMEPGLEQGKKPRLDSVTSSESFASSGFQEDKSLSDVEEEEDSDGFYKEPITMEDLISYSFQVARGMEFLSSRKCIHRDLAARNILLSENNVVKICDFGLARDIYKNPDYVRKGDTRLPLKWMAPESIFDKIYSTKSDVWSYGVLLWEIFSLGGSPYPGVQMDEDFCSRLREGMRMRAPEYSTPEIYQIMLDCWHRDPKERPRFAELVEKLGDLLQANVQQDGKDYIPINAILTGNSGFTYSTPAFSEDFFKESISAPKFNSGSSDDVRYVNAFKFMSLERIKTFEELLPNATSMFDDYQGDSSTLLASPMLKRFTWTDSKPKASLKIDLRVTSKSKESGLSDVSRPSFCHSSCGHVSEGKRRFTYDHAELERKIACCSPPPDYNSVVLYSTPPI

[10] = system: phosphorylation of RET in tumor tissue; experiment: RET phosphorylation in tumor tissue; type: in vivo; details: data not shown
c-Kit = c-Kit (Homo sapiens, UniProt P10721); experiment: ELISA kinase assay; type: biochemical
Chain of c-Kit (P10721 26-976): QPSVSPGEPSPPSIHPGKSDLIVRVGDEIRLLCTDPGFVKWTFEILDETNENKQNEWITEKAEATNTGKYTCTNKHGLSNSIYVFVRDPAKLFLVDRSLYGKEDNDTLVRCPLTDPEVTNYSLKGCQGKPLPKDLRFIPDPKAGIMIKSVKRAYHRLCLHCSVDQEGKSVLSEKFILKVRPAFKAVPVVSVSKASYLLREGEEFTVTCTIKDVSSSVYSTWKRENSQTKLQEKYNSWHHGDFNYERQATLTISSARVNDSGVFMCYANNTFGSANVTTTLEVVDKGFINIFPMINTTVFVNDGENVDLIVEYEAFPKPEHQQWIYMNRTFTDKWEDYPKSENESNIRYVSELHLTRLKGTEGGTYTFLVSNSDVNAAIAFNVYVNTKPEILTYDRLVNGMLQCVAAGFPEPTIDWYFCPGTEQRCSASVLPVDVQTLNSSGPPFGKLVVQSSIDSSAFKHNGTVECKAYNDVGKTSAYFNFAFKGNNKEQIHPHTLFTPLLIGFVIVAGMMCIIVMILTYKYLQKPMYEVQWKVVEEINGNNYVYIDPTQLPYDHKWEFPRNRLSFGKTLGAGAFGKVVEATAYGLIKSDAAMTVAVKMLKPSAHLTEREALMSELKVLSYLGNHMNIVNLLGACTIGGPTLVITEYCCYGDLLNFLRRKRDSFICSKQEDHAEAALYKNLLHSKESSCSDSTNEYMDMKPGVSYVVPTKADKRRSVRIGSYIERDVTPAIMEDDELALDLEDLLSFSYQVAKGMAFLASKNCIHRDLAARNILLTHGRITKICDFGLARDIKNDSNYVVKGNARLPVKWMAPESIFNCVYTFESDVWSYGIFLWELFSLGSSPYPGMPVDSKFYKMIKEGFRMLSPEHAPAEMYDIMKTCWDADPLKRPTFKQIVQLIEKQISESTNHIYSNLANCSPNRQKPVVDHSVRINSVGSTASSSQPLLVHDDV

glioma cell lines = experiment: Cell viability; type: cell-based; details: read-out: IC50 against glioma cell lines
In short: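 GL261, DBT, D283, U87MG and U251 cells were plated, left overnight, then given a range of test compound concentrations for 72 h at 37 °C, 5% CO2. Growth was read by CCK-8. D283 was grown in MEM with 10% FBS, 1% NEAA and 1% NaP. Lines were STR-authenticated.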

mouse glioma GL261-luc = experiment: Intracranial GL261-luc model in immunocompetent mice; type: in vivo, C57BL/6 mice
In short: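 Male C57BL/6 mice aged 4–6 weeks received 2 × 10^5 GL261-luc cells intracranially into the right frontal lobe. About 5 days after inoculation, mice were randomized by IVIS bioluminescence. Brain signal was then imaged once or twice weekly.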

c-Kit (D816H) = c-Kit (D816H) (Homo sapiens, UniProt P10721, D816H); experiment: ELISA kinase assay; type: biochemical
Chain of c-Kit (D816H) (P10721 26-976 D816H): as the sequence (P10721 26-976) above, with D791H counted along it

VEGFR-3 = VEGFR-3 (Homo sapiens, UniProt P35916); experiment: ELISA kinase assay; type: biochemical
CSF1R = CSF1R (Homo sapiens, UniProt P07333); experiment: Surface plasmon resonance; type: binding; details: Biacore 8K, protein immobilized on CM5 chip
Chain of CSF1R (P07333 20-972): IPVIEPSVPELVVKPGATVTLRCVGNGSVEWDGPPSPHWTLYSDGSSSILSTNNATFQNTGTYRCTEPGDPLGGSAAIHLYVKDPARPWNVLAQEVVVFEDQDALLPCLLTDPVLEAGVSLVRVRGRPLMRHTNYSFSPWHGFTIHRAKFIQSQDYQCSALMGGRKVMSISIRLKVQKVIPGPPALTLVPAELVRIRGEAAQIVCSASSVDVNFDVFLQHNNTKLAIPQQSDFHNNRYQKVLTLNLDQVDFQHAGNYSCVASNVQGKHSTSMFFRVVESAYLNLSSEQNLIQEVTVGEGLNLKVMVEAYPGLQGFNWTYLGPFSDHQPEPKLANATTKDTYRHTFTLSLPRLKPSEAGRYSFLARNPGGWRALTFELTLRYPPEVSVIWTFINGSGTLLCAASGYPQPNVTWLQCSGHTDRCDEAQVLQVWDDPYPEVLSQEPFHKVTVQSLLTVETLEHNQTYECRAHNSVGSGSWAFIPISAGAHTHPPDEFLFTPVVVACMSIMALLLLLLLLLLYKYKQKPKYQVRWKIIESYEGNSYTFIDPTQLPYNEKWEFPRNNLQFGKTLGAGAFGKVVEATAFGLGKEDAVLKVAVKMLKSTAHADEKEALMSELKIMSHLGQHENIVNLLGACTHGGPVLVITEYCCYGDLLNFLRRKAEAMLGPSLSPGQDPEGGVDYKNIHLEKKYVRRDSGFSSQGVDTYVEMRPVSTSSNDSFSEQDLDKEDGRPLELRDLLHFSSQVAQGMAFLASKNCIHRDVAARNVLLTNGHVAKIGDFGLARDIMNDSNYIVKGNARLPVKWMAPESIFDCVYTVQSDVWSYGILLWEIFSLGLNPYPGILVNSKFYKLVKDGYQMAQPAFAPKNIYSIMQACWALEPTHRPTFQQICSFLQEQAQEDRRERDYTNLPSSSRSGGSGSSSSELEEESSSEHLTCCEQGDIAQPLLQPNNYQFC
In short: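 Human CSF1R was directly immobilized on a CM5 chip (Biacore 8K), with test compound as analyte. Multi-cycle kinetics used 180 s injection and 180 s dissociation.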

phosphorylation of CSF1R = experiment: Western blot of CSF1R signaling in BMDM; type: cell-based, mouse; details: BMDM cells, CSF1 stimulation
In short: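 Fresh mouse BMDMs (2.5 × 10^6/well) were grown 7 days with 10 ng/mL CSF1, with a medium change at day 3. Cells were serum-starved 6 h, given test compound for 2 h, then stimulated with 50 ng/mL CSF1 for 15 min. BCA-normalized SDS lysates were blotted for p-CSF1R, CSF1R, p-AKT and AKT. Densitometry was normalized to tubulin across three independent repeats.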

[11] = system: neovascularization in chick embryos; experiment: Chicken chorioallantoic membrane; type: in vivo; details: CAM assay, 48 h
In short: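 Fertilized eggs were incubated 7 days at 37 °C, 50% humidity. Suction at the broad end made a false air sac, and a 1 cm2 shell window was opened. Glass coverslips (0.5 cm × 0.5 cm) soaked in test compound or vehicle were laid between preexisting vessels, followed by a further 48 h incubation. Neovascular zones beside the coverslips were photographed under a stereomicroscope.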

tube formation of HUVECs = experiment: Tube formation assay; type: cell-based, Human; details: VEGF 100 ng/mL, 8 h, concentration-dependent
In short: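 HUVECs were starved 24 h, then seeded at 20,000 cells/well on growth-factor-reduced Matrigel. Graded test compound concentrations and VEGF (final 100 ng/mL) were added for 8 h. Tubes were photographed through a stereoscope at 4×.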

## CNC(=O)c1ccccc1Sc1ccc2c(/C=C/c3ccccn3)n[nH]c2c1 [Axitinib, reference compound]
[1]
  expression of angiogenic markers CD31 and CD105: effectively suppressed
  expression of M2 phenotype macrophage marker(s) (CD206): no significant changes
[2]; 40 mg/kg orally twice daily
  median survival time: 41 days

## FC(F)(F)c1ccc(CNc2ccc(Cc3c[nH]c4ncc(Cl)cc34)cn2)cn1 [PLX3397, reference compound]
[3]
  expression of M2 markers CD206 and ARG1: significant decrease

## Cc1cc(NC(=O)c2cccc3cc(-c4cccc5[nH]nc(N)c45)ccc23)ccc1F [SYHA1813, 6-(3-amino-1H-indazol-4-yl)-N-(4-fluoro-3-methylphenyl)-1-naphthamide]
[1]; 5 mg/kg orally twice daily
  tumor volume reduced: 67.7%
[1]; 10 mg/kg orally twice daily
  tumor volume reduced: 81.0%
[1]; U251, U87MG and D283 xenograft models
  body weight of the animals: not significantly changed
[1]
  expression of angiogenic markers CD31 and CD105: dramatically reduced
  expression of M2 phenotype macrophage marker(s) (CD206): significantly inhibited
[4]
  cytotoxicity to cells with high expression of Aurora-B: no apparent cytotoxicity
[5]; 5 mg once daily, 4 cycles, recurrent anaplastic oligodendrocytoma patient
  Response Assessment in Neuro-Oncology (RANO): stable disease
[5]; 15 mg/day, recurrent GBM (WHO IV) patient, first follow-up
  contrast-enhancement on T1-weighted images and vasogenic edema on FLAIR images: drastic reduction
[6]
  tumor growth in D283 xenograft: effectively inhibited tumor growth
[7]; brain
  Cmax: 1210 ng/g
[7]; plasma
  AUC(0-t): 4540 ng·h/mL
  Cmax: 1420 ng/mL
Panel of 328 kinases
  inhibition relative to the control, most of the kinases: less than 80%
[2]; 20 mg/kg orally twice daily
  median survival time: 54 days
[2]; 40 mg/kg group, control Day 31
  first death of mice: 43 days
[2]; 40 mg/kg group, control Day 52
  death of the last mouse: 75 days
[2]; 40 mg/kg orally twice daily
  median survival time: 58.5 days
PDGFRα (V561D)
  IC50: 2.4 nM
DBT mouse glioma [8]
  tumor growth: slightly inhibited
DBT mouse glioma [9]; BALB/c mice
  tumor growth of DBT glioma and tumor weight: suppressed
DBT mouse glioma [9]; IHC
  CD8+ T cells in tumor tissue: dramatically increased
HUVEC
  IC50: 13 nM
VEGFR-1
  IC50: 2.8 nM
[10]
  phosphorylation of RET in tumor tissue: rarely inhibited
c-Kit
  IC50: 162 nM
Glioma cell lines
  IC50: > 20 µM
Mouse glioma GL261-luc
  median survival time: prolonged median survival time
c-Kit (D816H)
  IC50: 134 nM
VEGFR-3
  IC50: 4.3 nM
[3]
  expression of M2 markers CD206 and ARG1: significant decrease
CSF1R
  SPR binding to CSF1R: robust binding signal
Phosphorylation of CSF1R
  phosphorylation of CSF1R and activation of downstream AKT: dramatically blocked
[11]
  neovascularization in chick embryos: significantly inhibited
Tube formation of HUVECs
  tube formation of HUVECs: considerably blocked

## Cn1nnc2c(C(N)=O)ncn2c1=O [TMZ, temozolomide, reference compound]
[6]
  tumor growth in D283 xenograft: dramatically insensitive
